ChEMBL document CHEMBL1795210, “Synthesis and screening of (E)-1-(β-D-galactopyranosyl)-4-(aryl)but-3-ene-2-one against Mycobacterium tuberculosis” (2011)
In brackets after ≈: the same amount, converted by molar mass.

These compounds were tested on Mycobacterium tuberculosis (assay: Antimicrobial activity against Mycobacterium tuberculosis H37Rv after 28 days by agar dilution method). Conditions: 672 h.
Assay type: functional
How it was run: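 Agar dilution on Middlebrook 7H11 with OADC supplement. Compound serially diluted into the agar, […]. H37Rv inoculum from fresh 7H11 slants, set to 1 mg/mL wet weight in 0.05% Tween 80 saline, diluted 10^2 to about 10^7 cfu/mL; 5 µL spotted per tube. Incubated at 37 C, read at 28 days. MIC = lowest concentration giving complete growth inhibition.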

SMILES	MIC [µg/mL]
O=C(/C=C/c1ccc(CO)o1)C[C@@H]1O[C@H](CO)[C@H](O)[C@H](O)[C@H]1O	1.56 (≈ 4.75 µM)
COc1ccc(-c2ccc(/C=C/C(=O)C[C@@H]3O[C@H](CO)[C@H](O)[C@H](O)[C@H]3O)o2)cc1Cl	3.13 (≈ 7.13 µM)
O=C(/C=C/c1ccc(-c2ccc(Cl)cc2[N+](=O)[O-])o1)C[C@@H]1O[C@H](CO)[C@H](O)[C@H](O)[C@H]1O	> 12.5
O=C(/C=C/c1ccc(-c2ccccc2[N+](=O)[O-])o1)C[C@@H]1O[C@H](CO)[C@H](O)[C@H](O)[C@H]1O	> 12.5
O=C(/C=C/c1ccc2c(c1)OCO2)C[C@@H]1O[C@H](CO)[C@H](O)[C@H](O)[C@H]1O	1.56 (≈ 4.43 µM)
COc1c(O)cc(/C=C/C(=O)C[C@@H]2O[C@H](CO)[C@H](O)[C@H](O)[C@H]2O)cc1[N+](=O)[O-]	1.56 (≈ 3.91 µM)
COc1cc(/C=C/C(=O)C[C@@H]2O[C@H](CO)[C@H](O)[C@H](O)[C@H]2O)cc(OC)c1OC	6.25 (≈ 15.7 µM)
COc1cc(OC)c(/C=C/C(=O)C[C@@H]2O[C@H](CO)[C@H](O)[C@H](O)[C@H]2O)c(OC)c1	6.25 (≈ 15.7 µM)
COc1ccc(/C=C/C(=O)C[C@@H]2O[C@H](CO)[C@H](O)[C@H](O)[C@H]2O)cc1Br	> 12.5
O=C(/C=C/c1ccc(C(=O)O)cc1)C[C@@H]1O[C@H](CO)[C@H](O)[C@H](O)[C@H]1O	1.56 (≈ 4.43 µM)
CN(C)c1ccc(/C=C/C(=O)C[C@@H]2O[C@H](CO)[C@H](O)[C@H](O)[C@H]2O)cc1	1.56 (≈ 4.44 µM)
O=C(/C=C/c1ccc(N(CCO)CCO)cc1)C[C@@H]1O[C@H](CO)[C@H](O)[C@H](O)[C@H]1O	6.25 (≈ 15.2 µM)
O=C(/C=C/c1ccc2ccccc2n1)C[C@@H]1O[C@H](CO)[C@H](O)[C@H](O)[C@H]1O	3.13 (≈ 8.71 µM)
O=C(/C=C/c1cnc2ccccc2c1)C[C@@H]1O[C@H](CO)[C@H](O)[C@H](O)[C@H]1O	6.25 (≈ 17.4 µM)
O=C(/C=C/c1ccc2cccc(O)c2n1)C[C@@H]1O[C@H](CO)[C@H](O)[C@H](O)[C@H]1O	3.13 (≈ 8.34 µM)
C=Cc1cccc(/C=C/C(=O)C[C@@H]2O[C@H](CO)[C@H](O)[C@H](O)[C@H]2O)c1	3.13 (≈ 9.36 µM)
C#Cc1ccccc1/C=C/C(=O)C[C@@H]1O[C@H](CO)[C@H](O)[C@H](O)[C@H]1O	> 12.5
O=C(/C=C/c1ccc(-c2ccccc2)cc1)C[C@@H]1O[C@H](CO)[C@H](O)[C@H](O)[C@H]1O	6.25 (≈ 16.3 µM)
O=C(/C=C/c1cc(C(F)(F)F)ccc1C(F)(F)F)C[C@@H]1O[C@H](CO)[C@H](O)[C@H](O)[C@H]1O	12.5 (≈ 28.1 µM)
CC[C@@H](CO)NCCN[C@@H](CC)CO [ETHAMBUTOL]	1.56 (≈ 7.64 µM)
NNC(=O)c1ccncc1 [ISONIAZID]	0.05 (≈ 0.365 µM)
CO[C@H]1/C=C/O[C@@]2(C)Oc3c(C)c(O)c4c(O)c(c(/C=N/N5CCN(C)CC5)c(O)c4c3C2=O)NC(=O)/C(C)=C\C=C\[C@H](C)[C@H](O)[C@@H](C)[C@@H](O)[C@@H](C)[C@H](OC(C)=O)[C@@H]1C [RIFAMPIN]	0.1 (≈ 0.122 µM)
